One series addresses T1, Lysyl oxidase homolog 2 (Homo sapiens, UniProt Q9Y4K0).
T1 sequence (Q9Y4K0 whole entry): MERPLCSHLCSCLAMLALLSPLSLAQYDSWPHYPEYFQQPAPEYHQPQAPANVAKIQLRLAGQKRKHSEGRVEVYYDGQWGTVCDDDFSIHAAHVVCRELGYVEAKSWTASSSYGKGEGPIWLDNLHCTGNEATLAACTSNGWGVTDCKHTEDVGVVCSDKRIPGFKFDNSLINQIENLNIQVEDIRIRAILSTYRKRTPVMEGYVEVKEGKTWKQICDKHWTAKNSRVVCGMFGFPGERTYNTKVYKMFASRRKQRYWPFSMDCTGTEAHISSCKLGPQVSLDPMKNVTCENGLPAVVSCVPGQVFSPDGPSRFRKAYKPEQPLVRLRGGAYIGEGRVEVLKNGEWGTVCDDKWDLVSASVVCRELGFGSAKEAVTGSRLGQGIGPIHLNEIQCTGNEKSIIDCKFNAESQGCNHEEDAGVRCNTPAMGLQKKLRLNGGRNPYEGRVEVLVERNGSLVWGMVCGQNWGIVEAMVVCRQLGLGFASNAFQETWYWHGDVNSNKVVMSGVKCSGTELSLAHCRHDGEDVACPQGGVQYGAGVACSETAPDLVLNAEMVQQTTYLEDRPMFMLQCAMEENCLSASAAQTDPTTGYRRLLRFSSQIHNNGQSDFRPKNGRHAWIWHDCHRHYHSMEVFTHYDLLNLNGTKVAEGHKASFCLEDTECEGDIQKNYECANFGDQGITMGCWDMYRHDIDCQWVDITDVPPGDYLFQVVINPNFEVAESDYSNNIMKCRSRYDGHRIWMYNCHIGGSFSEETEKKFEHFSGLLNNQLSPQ
The experiment in a line: Inhibition of human LOXL2 expressed in CHO cells assessed as reduction of H2O2 production from oxidative deamination of DAP preincubated for 2 hrs followed by substrate addition in presence of 0.1% BSA measured every 2 mins for 1 hr by amplex red reagent-based fluorescence assay. In kind it is cell-based.

For series [1], the target named is T2, Diamine oxidase [copper-containing] (Homo sapiens) (UniProt P19801).
T2 sequence (whole entry): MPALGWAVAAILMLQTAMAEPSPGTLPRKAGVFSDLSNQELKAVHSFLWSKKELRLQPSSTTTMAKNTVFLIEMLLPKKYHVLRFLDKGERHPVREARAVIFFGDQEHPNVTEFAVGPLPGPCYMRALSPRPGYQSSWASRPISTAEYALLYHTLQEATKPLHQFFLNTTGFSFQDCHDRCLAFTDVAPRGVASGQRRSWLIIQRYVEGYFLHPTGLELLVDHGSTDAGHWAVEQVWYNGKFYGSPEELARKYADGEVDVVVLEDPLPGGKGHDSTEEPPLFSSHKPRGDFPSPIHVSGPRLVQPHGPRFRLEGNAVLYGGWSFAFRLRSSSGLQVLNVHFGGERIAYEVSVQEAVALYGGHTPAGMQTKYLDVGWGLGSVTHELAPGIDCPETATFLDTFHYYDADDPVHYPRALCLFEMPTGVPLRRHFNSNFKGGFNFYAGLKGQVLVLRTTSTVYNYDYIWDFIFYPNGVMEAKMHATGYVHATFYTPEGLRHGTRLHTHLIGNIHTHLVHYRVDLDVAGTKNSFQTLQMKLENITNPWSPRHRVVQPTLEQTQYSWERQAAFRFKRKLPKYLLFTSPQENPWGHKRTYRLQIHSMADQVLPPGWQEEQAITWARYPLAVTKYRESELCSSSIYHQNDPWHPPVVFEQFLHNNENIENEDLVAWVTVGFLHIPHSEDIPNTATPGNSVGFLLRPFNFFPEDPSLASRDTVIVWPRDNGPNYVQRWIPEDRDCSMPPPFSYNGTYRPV
The experiment in a line: Inhibition of recombinant human DAO assessed as reduction of H2O2 production from oxidative deamination of DAP at 10 uM preincubated for 2 hrs followed by substrate addition measured every 2 mins for 1 hr by amplex red reagent-based fluorescence assay. The method in brief: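 Purified recombinant human DAO was preincubated with compound for 2 h and DAP used as substrate. Percent inhibition was calculated against vehicle and enzyme-free controls.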

The nature of series [2]: Protein binding in human plasma. In kind it is ADME, cell-free. The conditions noted are these: read-out: PPB (converted).
Another series concerns the target T3, Protein-lysine 6-oxidase (Homo sapiens, UniProt P28300).
T3 sequence (P28300 whole entry): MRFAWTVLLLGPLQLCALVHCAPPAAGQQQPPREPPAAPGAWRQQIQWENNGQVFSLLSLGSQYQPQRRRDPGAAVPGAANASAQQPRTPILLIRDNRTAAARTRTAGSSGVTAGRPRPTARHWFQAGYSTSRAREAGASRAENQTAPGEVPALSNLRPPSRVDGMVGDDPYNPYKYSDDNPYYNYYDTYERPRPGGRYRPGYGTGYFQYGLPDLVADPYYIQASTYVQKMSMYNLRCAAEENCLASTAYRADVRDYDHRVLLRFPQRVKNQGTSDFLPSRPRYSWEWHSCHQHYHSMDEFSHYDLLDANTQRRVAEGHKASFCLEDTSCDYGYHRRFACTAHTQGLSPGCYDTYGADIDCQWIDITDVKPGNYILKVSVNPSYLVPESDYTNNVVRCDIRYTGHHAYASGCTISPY
The experiment in a line: Inhibition of human LOX expressed in HEK cells assessed as reduction of H2O2 production from oxidative deamination of DAP preincubated for 2 hrs followed by substrate addition in presence of 0.1% BSA measured every 2 mins for 1 hr by amplex red reagent-based fluorescence assay. In kind it is cell-based.

The test system of the next series is Mus musculus. The experiment in a line: Antifibrotic activity in C57BL/6 mouse assessed as reduction of lung fibrosis administered as po qd for 15 days starting 1 day prior to bleomycin instillation measured on day 14 post bleomycin instillation by Masson's trichrome staining-based assay. In kind it is functional. Summed up: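 Lung fibrosis induced in male C57BL/6 mice aged 6 to 7 weeks by a single oropharyngeal dose of bleomycin (1.5 U/kg). Compound given orally once daily at 3, 10, 30 or 60 mg/kg for 15 days, starting 1 day before bleomycin. Lungs taken at day 14 post-bleomycin, stained with H&E and Masson's trichrome, and an Ashcroft score assigned.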

The IC50 is the concentration at which inhibition is half-maximal. Usually inhibition stands for the change of the read-out against control, counted positive when it falls. As for `Cl.NCc1cc(Oc2cccc(C(=O)N3C[C@@H](O)[C@H](F)C3)c2)nc(C(F)(F)F)c1` (racemic), the IC50 was 0.1 µM at Lysyl oxidase homolog 2 and 35 µM at Protein-lysine 6-oxidase. In addition, in series [1], the inhibition is < 10%. The fraction unbound in series [2] was 0.32. Besides, in the series with Mus musculus, the Activity result is “Dose-dependent effect”. For the same molecule, in the series with Mus musculus (C57BL/6, po, read-out: MED), the minimal effective dose was determined as 30 mg/kg.

The values are drawn from ChEMBL document CHEMBL4049456, “Identification of 4-(Aminomethyl)-6-(trifluoromethyl)-2-(phenoxy)pyridine Derivatives as Potent, Selective, and Orally Efficacious Inhibitors of the Copper-Dependent Amine Oxidase, Lysyl Oxidase-Like 2 (LOXL2)” (J Med Chem, 2017).
